Reference: ChEMBL document CHEMBL3098020, “Synthesis and biological evaluation of novel 2-amino-3-aroyl-4-neopentyl-5-substituted thiophene derivatives as allosteric enhancers of the A₁ adenosine receptor” (Bioorg Med Chem, 2014)

Key:
[1] = molecular target: T1, Adenosine receptor A1 (Homo sapiens) (UniProt P30542); experiment: Allosteric enhancement of human adenosine A1 receptor expressed in CHO cells assessed as inhibition of forskolin-stimulated cAMP production at 100 nM preincubated for 10 mins followed by forskolin challenge measured after 5 mins by scintillation counting analysis in presence of CCPA relative to control; type: functional, cell-based
T1 sequence (whole entry): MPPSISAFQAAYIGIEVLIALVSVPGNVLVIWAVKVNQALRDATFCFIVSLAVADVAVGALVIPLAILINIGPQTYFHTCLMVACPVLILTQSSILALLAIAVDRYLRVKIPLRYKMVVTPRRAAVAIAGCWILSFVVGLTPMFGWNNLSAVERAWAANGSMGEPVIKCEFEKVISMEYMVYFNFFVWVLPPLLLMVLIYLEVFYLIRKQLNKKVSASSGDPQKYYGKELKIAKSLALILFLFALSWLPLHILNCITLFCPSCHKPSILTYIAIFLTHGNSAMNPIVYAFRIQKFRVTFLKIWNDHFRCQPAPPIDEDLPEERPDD
Method in brief: (§1)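 hA1-CHO cells (10⁶ cells/mL) in phosphate buffer with adenosine deaminase 1.0 IU/mL and Ro 20-1724 0.5 mM, preincubated 10 min at 37 °C. Compound added for 10 min, alone or at 100 nM with CCPA 1 pM. Forskolin 1 µM added for 5 min, stopped with cold 6% TCA. cAMP measured by [³H]-cAMP competition protein-binding assay; percent inhibition versus control; three experiments.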

[2] = molecular target: T1, Adenosine receptor A1 (Homo sapiens); experiment: Potentiation of CCPA-induced displacement of [3H]-DPCPX from human adenosine A1 receptor expressed in CHO cell membranes at 10 uM after 90 mins relative to CCPA-treated control
Method in brief: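 CCPA (0.01 nM–1 µM) competition against [³H]DPCPX in hA1-CHO membranes, with or without compound at 10 µM. Nonspecific binding defined with 1 µM DPCPX. Ki calculated from IC50 by the Cheng-Prusoff equation; CCPA Ki shift given as fold change; three experiments.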

[3] = molecular target: Adenosine receptor A2a (Homo sapiens) (UniProt P29274); experiment: Displacement of [3H]-ZM241385 from human adenosine A2A receptor expressed in CHO cell membranes at 10 uM by scintillation counting analysis relative to control
Chain of Adenosine receptor A2a (Homo sapiens) (P29274 whole entry): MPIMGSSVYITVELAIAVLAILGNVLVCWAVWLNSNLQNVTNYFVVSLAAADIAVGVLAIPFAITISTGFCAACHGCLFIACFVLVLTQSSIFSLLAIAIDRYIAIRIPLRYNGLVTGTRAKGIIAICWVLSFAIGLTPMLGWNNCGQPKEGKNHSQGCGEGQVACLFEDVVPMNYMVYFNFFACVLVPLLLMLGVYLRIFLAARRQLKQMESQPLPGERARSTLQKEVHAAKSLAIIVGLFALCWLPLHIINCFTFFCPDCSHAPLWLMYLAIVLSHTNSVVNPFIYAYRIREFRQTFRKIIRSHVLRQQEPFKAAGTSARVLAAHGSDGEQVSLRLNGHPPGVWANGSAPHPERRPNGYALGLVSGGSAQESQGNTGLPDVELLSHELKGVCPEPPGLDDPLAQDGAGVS
Method in brief: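 A2A-expressing CHO membranes, pretreated with adenosine deaminase, in 50 mM Tris-HCl, 10 mM MgCl₂ pH 7.4 with 1 nM [³H]ZM 241385. Incubated 60 min at 4 °C. Compound 10 µM in 1% DMSO final. Filtration and scintillation counting; percent inhibition of specific binding.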

[4] = molecular target: T1, Adenosine receptor A1 (Homo sapiens); experiment: Allosteric enhancement of human adenosine A1 receptor expressed in CHO cells assessed as inhibition of forskolin-stimulated cAMP production at 10 uM preincubated for 10 mins followed by forskolin challenge measured after 5 mins by scintillation counting analysis relative to control; type: functional, cell-based; method in brief: as §1
[5] = molecular target: T1, Adenosine receptor A1 (Homo sapiens); experiment: Potentiation of [3H]CCPA binding to human adenosine A1 receptor expressed in CHO cell membranes at 10 uM after 90 mins relative to [3H]CCPA-treated control
[6] = molecular target: T2, Adenosine receptor A3 (Homo sapiens) (UniProt P0DMS8); experiment: Displacement of [3H]-MRE-3008-F20 from human adenosine A3 receptor expressed in CHO cell membranes at 10 uM by scintillation counting analysis relative to control
T2 sequence (whole entry): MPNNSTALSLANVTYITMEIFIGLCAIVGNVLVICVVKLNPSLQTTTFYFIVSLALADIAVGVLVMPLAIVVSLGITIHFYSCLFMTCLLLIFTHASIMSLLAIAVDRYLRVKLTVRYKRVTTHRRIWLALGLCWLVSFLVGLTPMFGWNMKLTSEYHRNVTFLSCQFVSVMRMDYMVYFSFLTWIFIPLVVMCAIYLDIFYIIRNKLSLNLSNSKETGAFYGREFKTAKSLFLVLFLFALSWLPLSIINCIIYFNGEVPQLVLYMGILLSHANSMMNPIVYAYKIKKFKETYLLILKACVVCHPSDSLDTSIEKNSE
Method in brief: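 A3-expressing CHO membranes in 50 mM Tris-HCl, 10 mM MgCl₂, 1 mM EDTA pH 7.4 with 2 nM [³H]MRE-3008-F20. Incubated 120 min at 4 °C. Compound 10 µM in 1% DMSO final. Filtration and scintillation counting; percent inhibition of specific binding.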

[7] = molecular target: T1, Adenosine receptor A1 (Homo sapiens); experiment: Displacement of [3H]-DPCPX from human adenosine A1 receptor expressed in CHO cell membranes at 10 uM by scintillation counting analysis relative to control
Method in brief: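 hA1-CHO membranes, pretreated with adenosine deaminase, in 50 mM Tris-HCl pH 7.4 with 1 nM [³H]DPCPX. Incubated 120 min at 25 °C. Compound 10 µM added from 100-fold DMSO stock, 1% DMSO final. Bound ligand collected on glass-fibre filters and counted by scintillation; percent inhibition of specific binding.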

Row | Structure (SMILES) | inhibition [1] [%] | fold change (FC) [2] | inhibition [3] [%] | inhibition [4] [%] | fold change (FC) [5] | inhibition [6] [%] | inhibition [7] [%]
1 | CC(C)(C)Cc1c(-c2ccccc2)sc(N)c1C(=O)c1ccc(Cl)cc1 | 53 | 4.8 | 1 | 51 | 6.9 | 1 | 1
2 | Cc1ccc(C(=O)c2c(N)sc(-c3ccccc3)c2CC(C)(C)C)cc1 | 61 | 5 | 6 | 62 | 6.7 | 1 | 1
3 | CC(C)(C)Cc1c(/C=C/c2ccc(Cl)cc2)sc(N)c1C(=O)c1ccc(Cl)cc1 | 53 | 2.8 | 1 | 51 | 4.8 | 11 | 1
4 | CC(C)(C)Cc1c(-c2ccc(Cl)c(Cl)c2)sc(N)c1C(=O)c1ccc(Cl)cc1 | 61 | 4.3 | 1 | 59 | 6 | 1 | 1
5 | CC(C)(C)Cc1c(-c2cn[nH]c2)sc(N)c1C(=O)c1ccc(Cl)cc1 | 31 | 1.7 | 1 | 27 | 2.5 | 1 | 1
6 | Cc1csc(N)c1C(=O)c1ccc(Cl)cc1 | 18 | 1.6 | 1 | 16 | 1.5 | 1 | 1
7 | CC(C)(C)Cc1c(-c2ccc(F)cc2)sc(N)c1C(=O)c1ccc(Cl)cc1 | 52 | 3.7 | 1 | 50 | 5.5 | 9 | 1
8 | COc1ccc(-c2sc(N)c(C(=O)c3ccc(Cl)c(Cl)c3)c2CC(C)(C)C)cc1 | 52 | 4.3 | 1 | 54 | 6 | 1 | 1
9 | Cc1sc(N)c(C(=O)c2ccc(Cl)cc2)c1-c1ccccc1 | 21 | 1.6 | 1 | 16 | 1.4 | 1 | 1
10 | CC(C)(C)Cc1csc(N)c1C(=O)c1ccc(Cl)c(Cl)c1 | 41 | 2 | 1 | 43 | 4.1 | 10 | 1
11 | Cc1ccc(C(=O)c2c(N)sc(Br)c2CC(C)(C)C)cc1 | 63 | 4.3 | 1 | 61 | 6.4 | 1 | 1
12 | CC(C)(C)Cc1c(-c2ccc3c(c2)OCO3)sc(N)c1C(=O)c1ccc(Cl)cc1 | 59 | 5.2 | 1 | 61 | 6.6 | 1 | 1
13 | COc1ccc(-c2sc(N)c(C(=O)c3ccc(Cl)cc3)c2CC(C)(C)C)cc1 | 43 | 4.3 | 1 | 44 | 6.1 | 2 | 1
14 | CC(C)(C)Cc1c(-c2ccc(OC(F)(F)F)cc2)sc(N)c1C(=O)c1ccc(Cl)cc1 | 55 | 4.6 | 1 | 56 | 6.4 | 1 | 1
15 | CC(C)(C)Cc1c(-c2ccoc2)sc(N)c1C(=O)c1ccc(Cl)cc1 | 56 | 3.1 | 1 | 55 | 5.6 | 1 | 1
16 | CC(C)(C)Cc1c(-c2ccsc2)sc(N)c1C(=O)c1ccc(Cl)cc1 | 67 | 4.7 | 1 | 62 | 6.4 | 4 | 2
17 | CC(C)(C)Cc1c(-c2cccc(F)c2F)sc(N)c1C(=O)c1ccc(Cl)cc1 | 63 | 4.9 | 3 | 60 | 6.1 | 1 | 1
18 | CC(C)(C)Cc1csc(N)c1C(=O)c1cccc(Cl)c1 | 42 | 1.5 | 1 | 45 | 4.3 | 8 | 2
19 | Cc1noc(C)c1-c1sc(N)c(C(=O)c2ccc(Cl)cc2)c1CC(C)(C)C | 19 | 1.1 | 1 | 12 | 1.4 | 1 | 1
20 | COc1ccc(-c2sc(N)c(C(=O)c3ccc(C)cc3)c2CC(C)(C)C)cc1 | 60 | 5.4 | 3 | 64 | 7.4 | 5 | 1
21 | Cc1ccc(C(=O)c2c(CC(C)(C)C)csc2N)cc1 | 35 | 2 | 1 | 38 | 3.3 | 1 | 1
22 | COc1ccc(-c2sc(N)c(C(=O)c3ccc(Cl)cc3)c2C)cc1 | 22 | 1.8 | 1 | 24 | 2.1 | 1 | 1
23 | COc1cccc(-c2sc(N)c(C(=O)c3ccc(Cl)cc3)c2CC(C)(C)C)c1 | 57 | 5.8 | 2 | 55 | 6.3 | 1 | 1
24 | CC(C)(C)Cc1c(-c2cccs2)sc(N)c1C(=O)c1ccc(Cl)cc1 | 62 | 3.9 | 2 | 58 | 6.2 | 1 | 1
25 | CC(C)(C)Cc1c(-c2ccccc2)sc(N)c1C(=O)c1cccc(C(F)(F)F)c1 | 39 | 3.6 | 1 | 38 | 4 | 1 | 1
26 | CC(C)(C)Cc1c(-c2ccccn2)sc(N)c1C(=O)c1ccc(Cl)cc1 | 43 | 2.2 | 1 | 40 | 3.5 | 1 | 1
27 | CC(C)(C)c1csc(N)c1C(=O)c1ccc(Cl)cc1 | 18 | 1.6 | 1 | 11 | 1.3 | 1 | 1
